In ChEMBL document CHEMBL5038587, “Synthesis of Methoxy-, Methylenedioxy-, Hydroxy-, and Halo-Substituted Benzophenanthridinone Derivatives as DNA Topoisomerase IB (TOP1) and Tyrosyl-DNA Phosphodiesterase 1 (TDP1) Inhibitors and Their Biological Activity for Drug-Resistant Cancer” (J Med Chem, 2021):
Calls of active or inactive are those of the source. The calls are words filed in the database; no cut-off is given here.

target: Tyrosyl-DNA phosphodiesterase 1 (Homo sapiens, UniProt Q9NUW8); assay: Inhibition of TDP1 (unknown origin) using 5'-FAM-AGGATCTAAAAGACTT-BHQ-3' as substrate at 100 uM measured after 30 mins by fluorescence assay relative to control
Sequence (Q9NUW8 whole entry): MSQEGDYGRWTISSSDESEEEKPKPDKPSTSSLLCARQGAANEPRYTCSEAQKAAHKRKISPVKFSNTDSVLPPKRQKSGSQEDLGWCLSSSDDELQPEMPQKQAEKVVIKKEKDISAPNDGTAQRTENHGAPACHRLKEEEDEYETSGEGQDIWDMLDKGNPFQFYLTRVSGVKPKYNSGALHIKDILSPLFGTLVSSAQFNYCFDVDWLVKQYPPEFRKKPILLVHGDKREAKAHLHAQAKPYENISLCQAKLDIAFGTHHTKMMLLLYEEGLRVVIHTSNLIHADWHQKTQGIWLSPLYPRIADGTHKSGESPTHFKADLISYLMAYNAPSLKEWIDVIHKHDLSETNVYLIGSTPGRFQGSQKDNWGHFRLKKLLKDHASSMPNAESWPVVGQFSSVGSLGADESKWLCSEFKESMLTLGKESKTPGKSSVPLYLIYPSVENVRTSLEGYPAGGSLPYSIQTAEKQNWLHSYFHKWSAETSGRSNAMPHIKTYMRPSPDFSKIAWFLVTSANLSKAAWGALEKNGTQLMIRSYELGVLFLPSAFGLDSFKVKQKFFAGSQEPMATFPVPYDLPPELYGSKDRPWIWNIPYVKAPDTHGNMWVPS

Compound | inhibition [%]
COc1ccc2c(c1OC)c(=O)n(CCN(C)C)c1c3ccccc3ccc21 | 0
CN(C)CCn1c(=O)c2cc(F)c(F)cc2c2ccc3ccccc3c21 | 0
COc1cc2c(=O)n(CCN(C)C)c3c4cc5c(cc4ccc3c2cc1O)OCO5 | 0
COc1ccc2c(ccc3c4ccccc4c(=O)n(CCN(C)C)c23)c1 | 0
CN(C)CCn1c(=O)c2cc(Br)ccc2c2ccc3cc4c(cc3c21)OCO4 | 0
CN(C)CCn1c(=O)c2ccccc2c2ccc3cc(Br)ccc3c21 | 0
COc1cccc2ccc3c4ccccc4c(=O)n(CCN(C)C)c3c12 | 0
CN(C)CCn1c(=O)c2cc(F)c(F)cc2c2ccc3cc4c(cc3c21)OCO4 | 0
COc1cccc2c1ccc1c3ccccc3c(=O)n(CCN(C)C)c21 | 0

system: HCT-116; assay: Cytotoxicity against human HCT-116 cells assessed as cell growth inhibition after 72 hrs by MTT assay; format: functional
Summary of the method: (§1)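 Cells kept in RPMI 1640 or DMEM with 10% FBS at 37 °C, 5% CO2. Compounds predissolved in DMSO, tested in a five-dose series from 0.01 to 100 µM for 72 h, then read by MTT. Percent viability inhibition is taken against control, and GI50 is fitted by nonlinear regression.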

Compound | GI50 [nM]
CC[C@@]1(O)C(=O)OCc2c1cc1n(c2=O)Cc2cc3ccccc3nc2-1 [CAMPTOTHECIN] | 50
COc1cc2c(=O)n(CCN(C)C)c3c4cc5c(cc4ccc3c2cc1OC)OCO5 | 140

system: DU-145; assay: Cytotoxicity against human DU145 cells assessed as cell growth inhibition after 72 hrs by MTT assay; format: functional
Summary of the method: (§2)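 Compounds predissolved in DMSO, tested in a five-dose series from 0.01 to 100 µM for 72 h, then read by MTT. Percent viability inhibition is taken against control, and GI50 is fitted by nonlinear regression.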

Compound | GI50 [nM]
COc1cc2c(=O)n(CCN(C)C)c3c4cc5c(cc4ccc3c2cc1OC)OCO5 | 78

system: MCF7; assay: Cytotoxicity against human MCF-7 cells assessed as cell growth inhibition after 72 hrs by MTT assay; format: functional; summary of the method: as §2

Compound | GI50 [nM]
CC[C@@]1(O)C(=O)OCc2c1cc1n(c2=O)Cc2cc3ccccc3nc2-1 [CAMPTOTHECIN] | 350
COc1cc2c(=O)n(CCN(C)C)c3c4cc5c(cc4ccc3c2cc1OC)OCO5 | 200
COc1cc2c(=O)n(CCN(C)C)c3c4cc5c(cc4ccc3c2cc1O)OCO5 | > 100000

system: A549; assay: Cytotoxicity against human A549 cells assessed as cell growth inhibition after 72 hrs by MTT assay; format: functional; summary of the method: as §1

Compound | GI50 [nM]
CC[C@@]1(O)C(=O)OCc2c1cc1n(c2=O)Cc2cc3ccccc3nc2-1 [CAMPTOTHECIN] | 310
COc1cc2c(=O)n(CCN(C)C)c3c4cc5c(cc4ccc3c2cc1OC)OCO5 | 320
COc1cc2c(=O)n(CCN(C)C)c3c4cc5c(cc4ccc3c2cc1O)OCO5 | > 100000

system: MCF7; assay: Cytotoxicity against human MCF-7/TDP1 cells assessed as cell growth inhibition after 72 hrs by MTT assay; format: functional
Summary of the method: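 MCF-7/TDP1 is a TDP1-overexpressing line made by transfecting parental MCF-7, grown in RPMI 1640 or DMEM with 10% FBS at 37 °C, 5% CO2. DMSO-dissolved compounds tested at five doses from 0.01 to 100 µM, read by MTT. GI50 (mean ± SD, at least three repeats) fitted by nonlinear regression against control.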

Compound | GI50 [nM]
CC[C@@]1(O)C(=O)OCc2c1cc1n(c2=O)Cc2cc3ccccc3nc2-1 [CAMPTOTHECIN] | 3210
COc1cc2c(=O)n(CCN(C)C)c3c4cc5c(cc4ccc3c2cc1OC)OCO5 | 7420

system: not listed separately; assay: Resistance index,ratio of GI50 for growth inhibition of human MCF-7/TDP1 cells to GI50 for growth inhibition of human MCF-7 cells; format: functional
Summary of the method: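 Resistance index is the MTT GI50 in TDP1-overexpressing MCF-7/TDP1 (transfected MCF-7) divided by the GI50 in parental MCF-7. GI50 values are mean ± SD of at least three experiments.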

Compound | RatioGI50
COc1cc2c(=O)n(CCN(C)C)c3c4cc5c(cc4ccc3c2cc1OC)OCO5 | 19.9

target: T1, DNA topoisomerase 1 (Homo sapiens) (UniProt P11387); assay: Inhibition of recombinant TOP1 (unknown origin) at 1 uM using 3'-[32P]-labeled 117 bp DNA oligonucleotides as substrate incubated for 20 mins by PAGE analysis relative to CPT
T1 sequence (whole entry): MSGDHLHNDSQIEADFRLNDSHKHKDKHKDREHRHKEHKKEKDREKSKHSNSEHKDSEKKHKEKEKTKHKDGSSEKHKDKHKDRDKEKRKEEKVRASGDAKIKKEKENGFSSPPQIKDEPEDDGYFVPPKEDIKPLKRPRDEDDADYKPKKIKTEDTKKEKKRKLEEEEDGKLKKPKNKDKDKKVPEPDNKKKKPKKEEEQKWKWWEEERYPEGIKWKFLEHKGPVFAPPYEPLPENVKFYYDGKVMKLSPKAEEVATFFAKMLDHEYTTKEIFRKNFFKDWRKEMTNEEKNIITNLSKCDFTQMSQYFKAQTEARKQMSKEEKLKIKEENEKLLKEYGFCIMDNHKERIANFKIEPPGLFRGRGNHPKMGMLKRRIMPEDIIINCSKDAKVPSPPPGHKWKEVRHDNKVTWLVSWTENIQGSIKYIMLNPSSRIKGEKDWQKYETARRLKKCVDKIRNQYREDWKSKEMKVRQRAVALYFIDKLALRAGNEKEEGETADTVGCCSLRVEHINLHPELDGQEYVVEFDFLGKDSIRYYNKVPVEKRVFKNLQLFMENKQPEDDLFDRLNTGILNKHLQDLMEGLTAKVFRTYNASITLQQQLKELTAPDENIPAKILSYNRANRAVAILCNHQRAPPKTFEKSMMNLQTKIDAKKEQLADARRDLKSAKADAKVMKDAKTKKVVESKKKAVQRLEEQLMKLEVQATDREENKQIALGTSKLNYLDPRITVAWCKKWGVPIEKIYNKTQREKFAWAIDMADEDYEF
Summary of the method: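 3'-[32P]-labeled 117 bp oligonucleotide (~2 nM) with recombinant TOP1 and compound, 25 °C, 20 min. Buffer: 10 mM Tris-HCl pH 7.5, 50 mM KCl, 5 mM MgCl2, 0.1 mM EDTA, BSA. Stopped with 0.5% SDS and run on 20% denaturing PAGE with phosphorimaging.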

Compound | inhibition
COc1cc2c(cc1O)c(=O)n(CCN(C)C)c1c3cc4c(cc3ccc21)OCO4 | 20%
COc1ccc2c(c1O)c(=O)n(CCN(C)C)c1c3cc4c(cc3ccc21)OCO4 | 20%
CN(C)CCn1c(=O)c2c3c(ccc2c2ccc4ccccc4c21)OCO3 | 20%
CN(C)CCn1c(=O)c2cc3c(cc2c2ccc4ccccc4c21)OCO3 | 25%
COc1ccc2c(c1)c(=O)n(CCN(C)C)c1c3ccccc3ccc21 | 20%
COc1ccc2c(=O)n(CCN(C)C)c3c4ccccc4ccc3c2c1 | 20%
COc1cc2c3ccccc3c(=O)n(CCN(C)C)c2c2ccccc12 | < 20%
COc1cc2ccc3c4cc5c(cc4c(=O)n(CCN(C)C)c3c2cc1OC)OCO5 | < 20%
COc1cc2c(=O)n(CCN(C)C)c3c4ccccc4ccc3c2cc1OC | 25%
COc1ccc2c(c1OC)c(=O)n(CCN(C)C)c1c3ccccc3ccc21 | inactive
COc1cc2ccc3c4cc(OC)c(OC)cc4c(=O)n(CCN(C)C)c3c2cc1OC | < 20%
CN(C)CCn1c(=O)c2cc(F)c(F)cc2c2ccc3ccccc3c21 | 50%
COc1cc2c(ccc3c4cc(OC)c(OC)cc4c(=O)n(CCN(C)C)c23)cc1O | 20%
COc1cc2c(=O)n(CCN(C)C)c3c4cc5c(cc4ccc3c2cc1O)OCO5 | 20%
COc1cc2ccc3c4ccccc4c(=O)n(CCN(C)C)c3c2cc1OC | 20%
CN(C)CCn1c(=O)c2cc3c(cc2c2ccc4cc5c(cc4c21)OCO5)OCO3 | 20%
COc1ccc2c(ccc3c4ccccc4c(=O)n(CCN(C)C)c23)c1 | 20%
CN(C)CCn1c(=O)c2c3c(ccc2c2ccc4cc5c(cc4c21)OCO5)OCO3 | 20%
CN(C)CCn1c(=O)c2cc(Br)ccc2c2ccc3cc4c(cc3c21)OCO4 | inactive
CN(C)CCn1c(=O)c2ccccc2c2ccc3cc(Br)ccc3c21 | 20%
COc1cccc2ccc3c4ccccc4c(=O)n(CCN(C)C)c3c12 | inactive
CN(C)CCn1c(=O)c2cc(F)c(F)cc2c2ccc3cc4c(cc3c21)OCO4 | 75%
COc1cccc2c1ccc1c3ccccc3c(=O)n(CCN(C)C)c21 | 20%
COc1cccc2c1c(=O)n(CCN(C)C)c1c3ccccc3ccc21 | inactive
